The record followed here is ChEMBL document CHEMBL1155379, “Effect of 3'-end capping of aptamer with various 2',4'-bridged nucleotides: Enzymatic post-modification toward a practical use of polyclonal aptamers” (Bioorg Med Chem Lett, 2010).

The nature of data set [1]: Chemical stability in presence of 80% (v/v) human serum assessed as intact compound remaining after 8 hrs by PAGE. The format is physicochemical. The conditions noted are these: read-out: Stability. The gist of the method: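 Aptamer incubated in 80% v/v human serum at 37 °C for 8 h; intact full-length aptamer remaining quantified.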
For data set [2], the target named is Prothrombin (Homo sapiens, UniProt P00734). In words: Binding affinity to human thrombin after 30 mins by non-equilibrium capillary electrophoresis. The gist of the method:
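Capillary electrophoresis of aptamer–thrombin mixtures: aptamer 1 nM with thrombin 4 nM in 20 mM Tris-HCl (1 mM MgCl2) pH 7.4 sample buffer; running buffer 100 mM sodium borate pH 8.35; separation +12 kV, injection 0.5 psi × 7.8 s. Kd derived from binding saturation curves over varied thrombin concentrations.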

The nature of data set [3]: Chemical stability in presence of snake venom phosphodiesterase 1 assessed as oligonucleotide degradation after 120 mins by PAGE. The data set is classed as physicochemical. Particulars: 2 h.

On to `C=C1NC(=O)C(C)=CN1[C@H]1C[C@H](OP(=O)(O)OC[C@H]2O[C@@H](n3cnc4c(=O)[nH]c(N)nc43)[C@H](O)[C@@H]2OP(=O)(O)OC[C@H]2O[C@@H](n3cnc4c(N)ncnc43)[C@H](O)[C@@H]2OP(=O)(O)OC[C@H]2O[C@@H](n3ccc(N)nc3=O)[C@H](O)[C@@H]2OP(=O)(O)OC[C@H]2O[C@@H](n3cc(C)c(=O)[nH]c3=O)C[C@@H]2OP(=O)(O)OC[C@@]23CNO[C@@H]([C@H](n4cc(C)c(=O)[nH]c4=O)O2)[C@@H]3O)[C@@H](COP(=O)(O)O[C@H]2[C@@H](O)[C@H](n3cnc4c(=O)[nH]c(N)nc43)O[C@@H]2COP(=O)(O)O[C@H]2[C@@H](O)[C@H](n3cnc4c(=O)[nH]c(N)nc43)O[C@@H]2COP(=O)(O)O[C@H]2[C@@H](O)[C@H](n3cnc4c(=O)[nH]c(N)nc43)O[C@@H]2COP(=O)(O)O[C@H]2[C@@H](O)[C@H](n3cnc4c(=O)[nH]c(N)nc43)O[C@@H]2COP(=O)(O)O[C@H]2C[C@H](n3cc(C)c(=O)[nH]c3=O)O[C@@H]2COP(=O)(O)O[C@H]2C[C@H](n3cc(C)c(=O)[nH]c3=O)O[C@@H]2COP(=O)(O)O[C@H]2[C@@H](O)[C@H](n3cnc4c(=O)[nH]c(N)nc43)O[C@@H]2COP(=O)(O)O[C@H]2[C@@H](O)[C@H](n3cnc4c(=O)[nH]c(N)nc43)O[C@@H]2COP(=O)(O)O[C@H]2[C@@H](O)[C@H](n3cnc4c(N)ncnc43)O[C@@H]2COP(=O)(O)O[C@H]2[C@@H](O)[C@H](n3ccc(N)nc3=O)O[C@@H]2COP(=O)(O)O[C@H]2[C@@H](O)[C@H](n3cnc4c(=O)[nH]c(N)nc43)O[C@@H]2COP(=O)(O)O[C@H]2[C@@H](O)[C@H](n3cnc4c(=O)[nH]c(N)nc43)O[C@@H]2COP(=O)(O)O[C@H]2[C@@H](O)[C@H](n3cnc4c(=O)[nH]c(N)nc43)O[C@@H]2COP(=O)(O)O[C@H]2[C@@H](O)[C@H](n3cnc4c(N)ncnc43)O[C@@H]2COP(=O)(O)O[C@H]2C[C@H](n3cc(C)c(=O)[nH]c3=O)O[C@@H]2COP(=O)(O)O[C@H]2[C@@H](O)[C@H](n3cnc4c(=O)[nH]c(N)nc43)O[C@@H]2COP(=O)(O)O[C@H]2[C@@H](O)[C@H](n3cnc4c(=O)[nH]c(N)nc43)O[C@@H]2COP(=O)(O)O[C@H]2C[C@H](n3cc(C)c(=O)[nH]c3=O)O[C@@H]2COP(=O)(O)O[C@H]2[C@@H](O)[C@H](n3cnc4c(=O)[nH]c(N)nc43)O[C@@H]2COP(=O)(O)O[C@H]2[C@@H](O)[C@H](n3ccc(N)nc3=O)O[C@@H]2COP(=O)(O)O[C@H]2[C@@H](O)[C@H](n3ccc(N)nc3=O)O[C@@H]2COP(=O)(O)O[C@H]2C[C@H](n3cc(C)c(=O)[nH]c3=O)O[C@@H]2COP(=O)(O)O[C@H]2[C@@H](O)[C@H](n3cnc4c(=O)[nH]c(N)nc43)O[C@@H]2COP(=O)(O)O[C@H]2[C@@H](O)[C@H](n3cnc4c(N)ncnc43)O[C@@H]2COc2ccc3c(c2)Oc2cc(O)ccc2C32OC(=O)c3ccccc32)O1` (some centres not stated), for which the remaining at 8 h in data set [1] was determined as 20%. Moreover, the dissociation constant Kd (as a rule, the concentration at which binding is half-saturated) in data set [2] came out at 0.21 nM. Moreover, the Stability result in data set [3] is reported as “Stable”.
As to `C=C1NC(=O)C(C)=CN1[C@H]1C[C@H](OP(=O)(O)OC[C@H]2O[C@@H](n3cnc4c(=O)[nH]c(N)nc43)[C@H](O)[C@@H]2OP(=O)(O)OC[C@H]2O[C@@H](n3cnc4c(N)ncnc43)[C@H](O)[C@@H]2OP(=O)(O)OC[C@H]2O[C@@H](n3ccc(N)nc3=O)[C@H](O)[C@@H]2OP(=O)(O)OC[C@H]2O[C@@H](n3cc(C)c(=O)[nH]c3=O)C[C@@H]2OP(=O)(O)OC[C@@]23COCO[C@@H]([C@H](n4cc(C)c(=O)[nH]c4=O)O2)[C@@H]3O)[C@@H](COP(=O)(O)O[C@H]2[C@@H](O)[C@H](n3cnc4c(=O)[nH]c(N)nc43)O[C@@H]2COP(=O)(O)O[C@H]2[C@@H](O)[C@H](n3cnc4c(=O)[nH]c(N)nc43)O[C@@H]2COP(=O)(O)O[C@H]2[C@@H](O)[C@H](n3cnc4c(=O)[nH]c(N)nc43)O[C@@H]2COP(=O)(O)O[C@H]2[C@@H](O)[C@H](n3cnc4c(=O)[nH]c(N)nc43)O[C@@H]2COP(=O)(O)O[C@H]2C[C@H](n3cc(C)c(=O)[nH]c3=O)O[C@@H]2COP(=O)(O)O[C@H]2C[C@H](n3cc(C)c(=O)[nH]c3=O)O[C@@H]2COP(=O)(O)O[C@H]2[C@@H](O)[C@H](n3cnc4c(=O)[nH]c(N)nc43)O[C@@H]2COP(=O)(O)O[C@H]2[C@@H](O)[C@H](n3cnc4c(=O)[nH]c(N)nc43)O[C@@H]2COP(=O)(O)O[C@H]2[C@@H](O)[C@H](n3cnc4c(N)ncnc43)O[C@@H]2COP(=O)(O)O[C@H]2[C@@H](O)[C@H](n3ccc(N)nc3=O)O[C@@H]2COP(=O)(O)O[C@H]2[C@@H](O)[C@H](n3cnc4c(=O)[nH]c(N)nc43)O[C@@H]2COP(=O)(O)O[C@H]2[C@@H](O)[C@H](n3cnc4c(=O)[nH]c(N)nc43)O[C@@H]2COP(=O)(O)O[C@H]2[C@@H](O)[C@H](n3cnc4c(=O)[nH]c(N)nc43)O[C@@H]2COP(=O)(O)O[C@H]2[C@@H](O)[C@H](n3cnc4c(N)ncnc43)O[C@@H]2COP(=O)(O)O[C@H]2C[C@H](n3cc(C)c(=O)[nH]c3=O)O[C@@H]2COP(=O)(O)O[C@H]2[C@@H](O)[C@H](n3cnc4c(=O)[nH]c(N)nc43)O[C@@H]2COP(=O)(O)O[C@H]2[C@@H](O)[C@H](n3cnc4c(=O)[nH]c(N)nc43)O[C@@H]2COP(=O)(O)O[C@H]2C[C@H](n3cc(C)c(=O)[nH]c3=O)O[C@@H]2COP(=O)(O)O[C@H]2[C@@H](O)[C@H](n3cnc4c(=O)[nH]c(N)nc43)O[C@@H]2COP(=O)(O)O[C@H]2[C@@H](O)[C@H](n3ccc(N)nc3=O)O[C@@H]2COP(=O)(O)O[C@H]2[C@@H](O)[C@H](n3ccc(N)nc3=O)O[C@@H]2COP(=O)(O)O[C@H]2C[C@H](n3cc(C)c(=O)[nH]c3=O)O[C@@H]2COP(=O)(O)O[C@H]2[C@@H](O)[C@H](n3cnc4c(=O)[nH]c(N)nc43)O[C@@H]2COP(=O)(O)O[C@H]2[C@@H](O)[C@H](n3cnc4c(N)ncnc43)O[C@@H]2COc2ccc3c(c2)Oc2cc(O)ccc2C32OC(=O)c3ccccc32)O1` (some centres not stated), the Kd in data set [2] was 0.27 nM. Besides, the Stability result in data set [3] was “Stable”.
In turn, `C=C1NC(=O)C(C)=CN1[C@H]1C[C@H](OP(=O)(O)OC[C@H]2O[C@@H](n3cnc4c(=O)[nH]c(N)nc43)[C@H](O)[C@@H]2OP(=O)(O)OC[C@H]2O[C@@H](n3cnc4c(N)ncnc43)[C@H](O)[C@@H]2OP(=O)(O)OC[C@H]2O[C@@H](n3ccc(N)nc3=O)[C@H](O)[C@@H]2OP(=O)(O)OC[C@H]2O[C@@H](n3cc(C)c(=O)[nH]c3=O)C[C@@H]2OP(=O)(O)OC[C@@]23CO[C@@H]([C@H](n4cc(C)c(=O)[nH]c4=O)O2)[C@@H]3O)[C@@H](COP(=O)(O)O[C@H]2[C@@H](O)[C@H](n3cnc4c(=O)[nH]c(N)nc43)O[C@@H]2COP(=O)(O)O[C@H]2[C@@H](O)[C@H](n3cnc4c(=O)[nH]c(N)nc43)O[C@@H]2COP(=O)(O)O[C@H]2[C@@H](O)[C@H](n3cnc4c(=O)[nH]c(N)nc43)O[C@@H]2COP(=O)(O)O[C@H]2[C@@H](O)[C@H](n3cnc4c(=O)[nH]c(N)nc43)O[C@@H]2COP(=O)(O)O[C@H]2C[C@H](n3cc(C)c(=O)[nH]c3=O)O[C@@H]2COP(=O)(O)O[C@H]2C[C@H](n3cc(C)c(=O)[nH]c3=O)O[C@@H]2COP(=O)(O)O[C@H]2[C@@H](O)[C@H](n3cnc4c(=O)[nH]c(N)nc43)O[C@@H]2COP(=O)(O)O[C@H]2[C@@H](O)[C@H](n3cnc4c(=O)[nH]c(N)nc43)O[C@@H]2COP(=O)(O)O[C@H]2[C@@H](O)[C@H](n3cnc4c(N)ncnc43)O[C@@H]2COP(=O)(O)O[C@H]2[C@@H](O)[C@H](n3ccc(N)nc3=O)O[C@@H]2COP(=O)(O)O[C@H]2[C@@H](O)[C@H](n3cnc4c(=O)[nH]c(N)nc43)O[C@@H]2COP(=O)(O)O[C@H]2[C@@H](O)[C@H](n3cnc4c(=O)[nH]c(N)nc43)O[C@@H]2COP(=O)(O)O[C@H]2[C@@H](O)[C@H](n3cnc4c(=O)[nH]c(N)nc43)O[C@@H]2COP(=O)(O)O[C@H]2[C@@H](O)[C@H](n3cnc4c(N)ncnc43)O[C@@H]2COP(=O)(O)O[C@H]2C[C@H](n3cc(C)c(=O)[nH]c3=O)O[C@@H]2COP(=O)(O)O[C@H]2[C@@H](O)[C@H](n3cnc4c(=O)[nH]c(N)nc43)O[C@@H]2COP(=O)(O)O[C@H]2[C@@H](O)[C@H](n3cnc4c(=O)[nH]c(N)nc43)O[C@@H]2COP(=O)(O)O[C@H]2C[C@H](n3cc(C)c(=O)[nH]c3=O)O[C@@H]2COP(=O)(O)O[C@H]2[C@@H](O)[C@H](n3cnc4c(=O)[nH]c(N)nc43)O[C@@H]2COP(=O)(O)O[C@H]2[C@@H](O)[C@H](n3ccc(N)nc3=O)O[C@@H]2COP(=O)(O)O[C@H]2[C@@H](O)[C@H](n3ccc(N)nc3=O)O[C@@H]2COP(=O)(O)O[C@H]2C[C@H](n3cc(C)c(=O)[nH]c3=O)O[C@@H]2COP(=O)(O)O[C@H]2[C@@H](O)[C@H](n3cnc4c(=O)[nH]c(N)nc43)O[C@@H]2COP(=O)(O)O[C@H]2[C@@H](O)[C@H](n3cnc4c(N)ncnc43)O[C@@H]2COc2ccc3c(c2)Oc2cc(O)ccc2C32OC(=O)c3ccccc32)O1` (some centres not stated) returned a Kd in data set [2] of 0.18 nM. In addition, in data set [3], the Stability result was “Stable”.
